Test system: MS2 coat protein
Assay: apparent Kd, MS2 coat protein; higher = weaker binding; RNA-MaP array; FMN 200 µM where present
Procedure, shortened: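 The titrant was SNAP-549-labelled MS2 coat protein, run from 0.7 or 1.5 nM in doubling steps to 3 µM. It was applied to designs transcribed by stalled E. coli RNA polymerase on Illumina sequencing-chip clusters, without ligand first and then with constant ligand, in 100 mM Tris-HCl pH 7.5, 80 mM KCl, 4 mM MgCl2, BSA, DTT, yeast tRNA and Tween-20. The apparent Kd is the median of filtered per-cluster binding-curve fits, with green signal normalised to red-channel RNA signal and control-cluster median Fmax.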

[1] = designed as: OFF switch for flavin mononucleotide, no ligand
[2] = ligand present: flavin mononucleotide, designed as: OFF switch for flavin mononucleotide
[3] = designed as: ON switch for flavin mononucleotide, no ligand
[4] = ligand present: flavin mononucleotide, designed as: ON switch for flavin mononucleotide

Sequence	apparent Kd [1] [nM]	apparent Kd [2] [nM]	apparent Kd [3] [nM]	apparent Kd [4] [nM]
CCUAUGUGAGGAUAUCACUGGUCUGCUCACUAGAUGAUCAGUGAGAAGGCACAUGAGGAUCACCCAUGUCAGUG	183	41.7		
GCUAGGAAUGUCAGGAUAUGCUGUACCUUGGUACAGCAGAAGGGACAUGAGGAUCACCCAUGUGCUAACCUAGC	29.6	130		
AGAUACAGGCAGAAGGGUUGGUAAGUUGGGUCAACAGGAUAUGCCUCUGUGACAUGAGGAUCACCCAUGUUACCAAACAGUCUU			583	49.5
GUACCUUAUGAGAAGGCGAUCAUUAAACAUGAUCGAGGAUAUCAUGAAAACAUGAGGAUCACCCAUGUAUGGGUAUUAUGGUAC			33.6	16.4
ACGUUUAAUACAGGAUAUGUUAAUAUACAAUAGAUUGGAUAUUACUUAAUUACAGAAGGGUAGAACAUGAGGAUCACCCAUGUA			329	239
GCGUAAGUCACAGGAUAUCCAACAUGAGGAUCACCCAUGUAAAAGUGCCGCACUAGAAUGCGACUGGAGAAGGGUGAUUCGUCG			50.3	27.5
CCUGACGCAUCAGGAUAUGCUUACAUCCAUGUUGCAGAAGGGAUGCGUUCUGAAAACAUGAGGAUCACCCAUGUAAGCGGCCAA			82	52.2
UAGAAGUCAGGAUAUCCUGCUCGUCACUUGCGUGAUGAGUAGGAGAAGGGACAUGAGGAUCACCCAUGUAAAGG	188	258		
UAUGGUUAAGUCAGGAUAUGCUCAUAGAGGUCUGUGCAGAAGGGACAUGAGGAUCACCCAUGUAUGGUCGUGUU	254	237		
UUGGACGUCGUAGGAUAUGUAAGAUAUUCCUACAUGAGGAUCACCCAUGUUGACAUGGAAGAAGGACAGAAGGACGAUGUCCAU			6.47	4.87
GUAUCUCCUGACAUGAGGAUCACCCAUGUUUAAUUAUUAAAUCAGGAUAUCCUCUCGAAACGAGAGGAGAAGGGAUAAGAUACU			5.66	5.72
UGUUACUAGUAAGGAUAUACUUGCGACUAGCUUGUAGAAGGUACAGUCUUUUGUAUAACAUGUUUACAUGAGGAUCACCCAUGU			9.05	8.38
AAACAUGUCCGAGGAUAUCUGGAAACAUUUUCAAGAGAAGGCGGACAUGAGGAUCACCCAUGUCUCUCCUCAUCAACUACAAAC	8.57	53.2		
ACAUGGAAGCAGGAUAUGCUUGUAUAAUUGUUUGCAGAAGGGCUAACAUGAGGAUCACCCAUGUAAGAGGUCUA	16.2	25.8		
CCGGCCGCCGUGAGGAUAUGCCCGCGCGCCCGCGGGCAGAAGGCACAUGAGGAUCACCCAUGUCCUGCGGUCCC	20.1	119		
GUAGGACAUGAGGAUCACCCAUGUGGGAGGGAACGAGGAUAUGUGAAAGGAUUGAAGAGGACAGAAGGCGUGGAGG			44.4	35.3
ACGACGAAAGUCGAACGAUGUACGAGAAGGACAUGAGGAUCACCCAUGUUAUCUGUUAUAGACAUGUAGGAUAUCGUACAUCGA	8.25	26.8		
CCAGCGUAUGUGAGGAUAUGCUGGUCCUUGGAUCAGCAGAAGGCACAUGAGGAUCACCCAUGUGAUAACGUUGG	59.5	261		
GCGCACUAAGUGAGGAUAUCGUUUAUUUAUAGGAUCGAGAAGGCACAUGAGGAUCACCCAUGUUAAACGUGCGC	18.5	13.9		
GUGUACAGAGGAUAUACAUGAGCAUGGAAACAUGCAACUUCACAUGAGGAUCACCCAUGUAGAAGGCUGUACAC	25.1	111		
UUUUAACAUGAGGAUCACCCAUGUGAGGAUAUCGAAAUUUAUAUUAAUAUUAUUUUUUCGAGAAGGCACAUUUU	124	155		
CGCAUAUAUGUAAGGAUAUCUGCUUCGCAGAGGCAAGAGAAGGUACAUGAGGAUCACCCAUGUAUUUAAGGCGG	22.6	25.6		
GUAAAUCAUGUAGGAUAUGCAUGGCGAAGCUACGCAGAAGGACAUGAGGAUCACCCAUGUUCUAGCGUCUGAGUUCAGAUGCAA	19.3	45.9		
ACUGUCGCGUGAGGAUAUGGUCUGCAGUGCUGACCAGAAGGCAUGUCGAUAGACAUGAGGAUCACCCAUGUGGUUAGGGCGGCU			619	298
GGAGCAAGUGUCAGGAUAUCGUGGUCGAUAGAUCACGAGAAGGGACAUGAGGAUCACCCAUGUGUCCUAGCUCC	262	484		
GACAUUGACAAGAAGGCAAACAUGAGGAUCACCCAUGUUCUGCAUGUAUAUUGAGGAUAUUGCCAAUGUAUGUGGAUCACCCAA	6.25	15.2		
UUGACGGCAGGAUAUACAUGAGGAUCACCCAUGUAAAUUUUUCGUUUAACUUGAAUGUGUAGAAGGGCCAAAAU	19.4	18.8		
UGGUUGUGUGUUAGGAUAUGGUCUGGUGUUUCGGGCUAGAAGGGACAUGAGGAUCACCCAUGUGGCUGGCGGGU	127	126		

Sequence	apparent Kd [1] [nM]	apparent Kd [2] [nM]	apparent Kd [3] [nM]	apparent Kd [4] [nM]
GGAGACCUCACAGGAUAUGCUGGACUUUGUCCAGCAGAAGGGUGAAAACAUGAGGAUCACCCAUGUAUGGUCUCCAAAUUUAAC			182	13.6
UCGCUGCGAGGAUAUACGUGCGCGCGCGCGCGCGCGCGCGUACAUGAGGAUCACCCAUGUAGAAGGCGCGCUGC	17.1	17.1		
GAGCGAAAGCUCAAUGUCGAUAGCAGAAGGACAUGUAAAAUCAUGAAAACAUGAGGAUCACCCAUGUAGGAUAUGCUAUCGACU	23	371		
UACAUGAGGAUCACCCAUGUUUUGUCGUGUAUGGUAUUUAUCUAGGAUAUCAUUUUAGUUAGUUAUGAGAAGGAGAAUAUUAAU	32.2	31.6		
AAAAAACAUGAGGAUCACCCAUGUCAGGAUAUCUGGAGAAACGGAAAGAAAAAGAAACGGAGAAGGGACAUAAA	41.1	48		
GUAUCUUACCAAGGAUAUUUAAGAUUUGUGUAGACAUGAGGAUCACCCAUGUGGCCUUAGUCACGGGAGAAGGUGGUUUGAUAC			940	492
ACUGUCCGAGAGAAGGGAACAUGAGGAUCACCCAUGUUACCUCACCUGGUGACGGAACUCCAAGUUCAGGAUAUCUCGAGCGGU	4.72	6.53		
CUGGCCCAGCCCGCCUAGUUCGGGAGAAGGAGGAGACAUGAGGAUCACCCAUGUGGCCUUAUCUCCUAGGAUAUCCCGGCGGGU	5.32	17.9		
ACAUUCUUUCGAGGAUAUCGGUGAUUAAUUUUACGAGAAGGCGAUUUAAGAUAUAAUAUUUUAGACAUGAGGAUCACCCAUGUA			26.1	24.1
CGCCGACAUGAGGAUCACCCAUGUCACAACUGGUCAGGAUAUGGUAUGAUUUGGCUAUUGCCAGAAGGGACCUCAG			50.5	21
UUUAUGUGAGGAUAUCAGUAGUAAAAAAAUAAAAUUACUACUGAGAAGGCACAUGAGGAUCACCCAUGUCCUUC	18.6	20		
AGUAAGAUGCAGAAGGUGUUAGCUAGAGCUACGACAUGAGGAUCACCCAUGUACUAGAAACAGUACAAGGAUAUGCAUCUUACU			18.4	6.43
AAGUCUGGAUGAGGAUAUCAGCUGUAACUGGCGUCGACAUGAGGAUCACCCAUGUUGCUAUAGGGUGAGAAGGCAUUUGGGCAA			43.1	28.8
GGAUUUCCUGAGGAUAUUGCAUCACCCGAUUUAUAAGAAGGCAGAACAUGAGGAUCACCCAUGUGGGUCUCCGG	18.9	23.1		
UUAAAUCGAAACAUGAGGAUCACCCAUGUGUUGUAAUUAACAUAGGAUAUGUAUAUACUUUUUAAAUAGAAGGAUGAUAAUACU			16.1	11.6
AUCAGCACGUGAGGAUAUGCGUUACUGCGAAAGCAGUACGGUAAGAUCACAUGAGGAUCACCCAUGUAGAAGGCACGAGCUGAU	16.6	36.9		
UCUUUACUGGUCAGGAUAUACAUUCGCUACUCCUUGUAGAAGGGACAUGAGGAUCACCCAUGUACUUUACAUUC	18.5	19.5		
ACGCCCUGAGGAUAUCUUAUGCCGCACAUGAGGAUCACCCAUGUUCUCCUCCGGGCUCCGAGAGAAGGCAGGCCCA	8.82	10.2		
UGUAUACAGUCAGGAUAUCAUAGGUUGGUGCUUCUCCAGUGGUACAUGAGGAUCACCCAUGUUUAUGAGAAGGGACUAUUACCU	7.82	15.1		
UUUUGAAAGUGAGGAUAUGACAUGAGGAUCACCCAUGUAAAGGGAGUUGAAUAUAUAGAAAGAUAUCAGAAGGCACAAAUGUUU	178	497		
AUACUAAAUGAAGGAUAUCUAAGCAUACACCUGAGAGAAGGUCAUUUUGACAUGAGGAUCACCCAUGUUGUGGUUAAUGGGUUA	237	225		
CCAUGGCAUGUAGGAUAUGUCUGACAAAGUCAGACAGAAGGACAUGAGGAUCACCCAUGUAAUGGAAAACCAAUAUAGCCAUGG	7.62	11.3		
UUAUGUUUUGUAGGAUAUCAUUAGUUUUGUAUUUUAAUUGUAAUUUAGAUAUGAGAAGGACAUUUACAUGAGGAUCACCCAUGU	20.3	14.2		
AUUUAGUGCGAGAAGGCGUGGUCACAUGAGGAUCACCCAUGUCAGUACACGAGGAUAUCGAUUCGCUGUGUAAACACAAGCGAC			80.7	6.67
GCAUGCAAGUAGAAGGUCGGAUAUUUUGAUACCGAAGGAUAUGCAGAAUCAUAUCCACAUGAUAACAUGAGGAUCACCCAUGUA	15.3	12.7		
UAUAUAUAGUAAGGAUAUGUAUAUAGUUUAUAAACAGAAGGUACUGACAUGAGGAUCACCCAUGUUUUAGUGUGGGCAUGUAGA	77.9	99.5		
UUGUGCUUAGAGAAGGUUCAAACUACAUAUUGCGCACAUGAGGAUCACCCAUGUUGGUGAAUAAGAAAGGAUAUUUGACUGUAC	118	85.2		
